Screens from PubChem BioAssay.
PLC-beta3 inh – blocks human PLC-beta3 enzyme activity; Q01970; Purified PLC-beta3, fluorogenic substrate, fluorescence; inhibition, % at 12.2 µM; hit rate 0.18% among 370,000; AID 720704; in the data active means inhibition above about 11%;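 further: 0% = median of compound wells on plate and 100% = full blocker control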
DAGLB inhibitor – diacylglycerol lipase beta (human) inhibition; HEK293T DAGLB membrane lysate, EnzChek fluorogenic substrate; inhibition, % at 5.17 µM; hit rate 0.059% among 340,000; in the data active means inhibition above about 34%;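 further: 0% = enzyme with vehicle and 100% = wells lacking enzyme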
HGIII-sPLA2 inh – Inhibits HGIII-sPLA2 liposome hydrolysis, primary screen. QFRET BODIPY PC-A2 liposome hydrolysis, fluorescence. inhibition, % at 12.2 µM. hit rate 0.56% among 370,000. AID 743126;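 active means inhibition above mean plus 3 SD of compounds lying within the high and low control bounds, cut at about 19% in these data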;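 further: 0% = median of test compound wells and 100% = no enzyme DMSO wells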
Target sequence (Q9NZ20 whole entry, looked up): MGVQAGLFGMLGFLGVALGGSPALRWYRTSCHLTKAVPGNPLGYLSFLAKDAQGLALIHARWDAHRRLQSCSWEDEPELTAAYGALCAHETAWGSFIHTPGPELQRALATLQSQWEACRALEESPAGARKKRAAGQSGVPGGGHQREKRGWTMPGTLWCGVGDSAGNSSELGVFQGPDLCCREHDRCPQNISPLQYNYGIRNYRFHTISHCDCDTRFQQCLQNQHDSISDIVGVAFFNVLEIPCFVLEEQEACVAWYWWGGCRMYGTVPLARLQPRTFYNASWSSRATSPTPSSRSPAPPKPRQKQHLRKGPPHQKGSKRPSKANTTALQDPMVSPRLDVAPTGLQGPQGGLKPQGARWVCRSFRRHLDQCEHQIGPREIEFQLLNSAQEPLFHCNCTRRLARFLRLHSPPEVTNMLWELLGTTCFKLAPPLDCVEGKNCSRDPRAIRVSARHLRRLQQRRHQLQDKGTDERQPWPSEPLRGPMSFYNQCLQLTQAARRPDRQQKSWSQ
Tb MetRS inh – Trypanosoma brucei MetRS inhibition; purified T. brucei MetRS, ATP depletion, Kinase-Glo luminescence; inhibition, % at 11.9 µM; hit rate 0.4% among 360,000; AID 624268;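 active means inhibition above a per-plate cutoff of the control wells' mean inhibition plus 3 SD, cut at about 5.5% in these data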;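 further: 0% = DMSO wells median and 100% = median of wells with control inhibitor compound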
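Test system – parasite MetRS enzyme · Reagent – substrates ATP, L-methionine and bulk Escherichia coli tRNA · Doses – 11.9 µM compound single dose, 0.9% DMSO · Times – 15 min enzyme-compound preincubation, 2 h reaction, 10 min detection, 25 °C · Signal – Kinase-Glo luminescence, ATP depletion format · Controls – DMSO-only wells as low control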
PLC-gamma1 inh – inhibitors of human phospholipase C gamma1; inhibition, % at 12.2 µM; P19174; hit rate 0.84% among 370,000; purified PLC-gamma1, fluorogenic substrate, fluorescence; in the data active means inhibition above about 9.5%
hGIII sPLA2 conf – human GIII-sPLA2 inhibition, confirmation | inhibition, % at 12.2 µM | hit rate 34% among 2,000 | shares compounds with HGIII-sPLA2 inh | recombinant hGIII-sPLA2, BODIPY PC-A2 QFRET fluorescence;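 active means mean inhibition across triplicates above the hit cutoff set in the earlier primary screen, cut at about 19% in these data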;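 further: 0% = enzyme with DMSO and 100% = DMSO wells lacking enzyme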
BODIPY interf – counter-screen for HGIII-sPLA2 inhibitors: 535nm fluorescence interference. shares compounds with HGIII-sPLA2 inh. BODIPY FL product fluorescence interference, QFRET. inhibition, % at 12.2 µM. hit rate 8.5% among 2,000. AID 743282;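 active means average inhibition above the solvent-only control mean plus 3 SD, cut at about 6% in these data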;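 further: 0% = DMSO with substrate plus product and 100% = DMSO with substrate alone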
535nm interf DR – 535nm optical interference dose response, HGIII-sPLA2 counter-screen; shares compounds with HGIII-sPLA2 inh; BODIPY FL product fluorescence interference, cell-free; IC50, µM; 240 tested, under 10 active; AID 743455;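 active means IC50 at or below 10 µM; inactive means IC50 above 10 µM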
The depositor's hits bear a star; i = inactive; . = not tested or not shown. This is a sample that favours compounds with a hit; in the whole collection about 1.9% have one here.

SMILES	PLC-beta3 inh	DAGLB inhibitor	HGIII-sPLA2 inh	Tb MetRS inh	PLC-gamma1 inh	hGIII sPLA2 conf	BODIPY interf	others
CCCC[C@H]1C2CC(OC(=O)Nc3ccc(Cl)cc3)C(C2)[C@H]2CCCCN21 (stereo not given in full)	0.7	.	4.3	.	0.8	.	.
CCCn1c(O)c(/C=C2\C=NN=C2c2ccccc2)sc1=S	4.9	-8.2	-11.0	-0.2	3.8	.	.
Oc1ccccc1/C=N/Nc1nccnc1Cl	-13.5	-1.1	23.6*	-1.6	-11.2	1.8	8.6*
CC(C)CCN(C)C1CCN(C(=O)NCc2ccccc2)CC1	4.5	.	10.5	.	4.6	.	.
COc1ccc(NS(=O)(=O)c2ccc3ccccc3c2)c2ncccc12	-59.0	-1.5	28.4*	-0.2	-66.5	14.5	-1.2
Cc1cc(N(C)C)ccc1N=Nc1ccc2ncccc2c1	-5.1	33.6	22.7*	0.1	4.1	22.5*	2.2
CC(=O)CC[C@@H]1CC[C@]2(CCCN(S(=O)(=O)c3ccccc3)C2)O1	6.4	.	1.4	.	1.3	.	.
COc1cc(/C=N/NC(=O)Cc2ccccc2)cc([N+](=O)[O-])c1O	-1.9	3.2	0.7	-0.2	5.0	.	.
CC(C)CCNC(=O)Cc1ccc(Nc2nc(=S)[nH]c3ccccc23)cc1	-56.6	1.5	11.4	-0.4	-56.7	.	.
O=C(NC(=S)Nn1cnnc1)c1cccc(Br)c1	-8.8	-2.6	21.9*	-0.4	-1.4	4.4	-1.8
CCOC(=O)C1(Cc2cccc(Cl)c2)CCCN(C(=O)c2ccnn2C)C1 (stereo not given)	-3.1	-0.4	-7.0	-0.3	3.8	.	.
CC(C)C[C@@H]1COc2cc(Br)ccc2S(=O)(=O)N1Cc1cn(CCC2OCCCO2)nn1	-5.8	.	22.5*	.	5.0	-0.2	-28.9
CCOc1cc(NC(=S)NCc2ccco2)c(OCC)cc1NC(=O)CC(C)C	0.2	0.1	20.4*	-0.3	2.7	11.1	-4.1
COc1ccc(-c2nnc(SCC(=O)NN=Cc3c(O)ccc4ccccc34)n2-c2ccc(OC)cc2)cc1	-3.6	.	15.8	.	0.3	.	.
Cc1cc2nc(C)c(=O)n(C)c2cc1C	-97.9	-1.1	23.5*	0.0	-88.1	6.1	-8.0
Cc1nn(-c2cc(N3CCCCC3)ccc2[N+](=O)[O-])c(=O)c2ccccc12	5.2	1.1	-1.1	0.2	0.6	.	.
Cc1ccccc1OCC(=O)Nc1ccc2c(c1)OCO2	-2.4	-10.8	22.7*	-0.9	1.5	-2.1	-7.9
Cc1ccc(Cn2c(=O)c3c(nc4n3CCCN4Cc3ccccc3)n(C)c2=O)cc1	9.8	-0.9	73.0*	-0.8	3.9	6.8	-17.1
CC1CCc2nc3sc4c(c3c(N)c2C1)CCCC4 (stereo not given)	-18.0	-2.0	19.6*	0.7	-13.1	11.2	-5.2
CC(C)CC(=O)c1c(O)cc(O)c2c1OC1=C(C(=O)C(C)(C)C(=O)C1(C)C)C2CC(C)C (stereo not given)	2.5	.	-29.3	.	-3.7	.	.
O=C(OCc1cn(Cc2ccc(F)c(F)c2)nn1)N1CCCC1	1.0	.	2.4	.	1.7	.	.
Nn1c(SCC(=O)NC2CCCCC2)nnc1-c1n[nH]c2c1CCC2	1.4	.	17.4	.	9.4	.	.
CCOC(=O)NN1C(=O)c2ccccc2NC1c1ccccc1 (stereo not given)	i	1.8	29.5*	-0.8	i	1.0	-6.7
S=C(NCC1CCCCC1)Nc1cccnc1	0.3	-2.8	22.6*	-0.7	0.9	6.5	-5.5
COc1ccc(-n2c(SCC(=O)Nc3ccc4cn[nH]c4c3)nnc2-c2ccccc2)cc1	-0.1	.	-5.3	.	0.2	.	.
SMILES	PLC-beta3 inh	DAGLB inhibitor	HGIII-sPLA2 inh	Tb MetRS inh	PLC-gamma1 inh	hGIII sPLA2 conf	BODIPY interf	others
CCCNC(=O)Nc1cccc(C(=O)OC)c1	4.8	0.5	20.8*	-0.4	4.9	8.3	-5.8
COc1ccc(C=C2NC(=S)NC2=O)cc1	-3.0	0.7	25.1*	-0.3	3.8	10.5	-2.6
O=C(Nc1ccc([N+](=O)[O-])cc1)c1cn(-c2ccccc2)nc1-c1cc2ccccc2o1	-2.0	-3.6	20.0*	0.0	1.8	-3.0	-8.3
Cc1ccc(N=Nc2ccc3ccccc3c2O)cc1	-1.7	13.7	20.4*	-0.3	-1.7	30.4*	8.3*
COC(=O)[C@]12C[C@H](CC(=O)NCc3ccccc3)C(=O)N(Cc3ccccc3)C1=C[C@H](C(C)(C)C)O[C@@H]2C	3.0	.	-10.7	.	-1.4	.	.
CSc1n[nH]c(=O)n1-c1cccc(Cl)c1	-7.9	9.7	19.7*	0.5	6.3	-1.5	-5.7
C=CCn1c(CSCc2ccc(F)cc2)n[nH]c1=S	-2.2	2.4	14.7	0.2	-0.1	.	.
O=C(CCNC(=O)c1ccco1)NCCc1ccc(Cl)cc1	-2.4	-1.8	0.6	-0.7	-1.0	.	.
Nc1sc(-c2ccccc2)cc1C(=O)NCCN1CCOCC1	-10.9	.	19.9*	-0.8	1.1	6.7	-7.3
O=C(NC(=S)NNC(=O)c1cc2ccccc2cc1O)c1ccco1	-36.7	8.4	21.0*	2.9	-34.6	27.9*	1.8	535nm interf DR=>122
NC(c1csc(Nc2ccc(C(=O)NCCCO)cn2)n1)C1CCCCC1 (stereo not given)	-37.9	.	22.7*	-0.3	-26.0	7.3	-18.6
CCN1C(=O)/C(=C2/C=Cc3ccccc3N2CC)SC1=S	1.0	24.5	21.1*	-0.4	-0.6	43.0*	4.7	535nm interf DR=>122
Cc1ccccc1OCCCN1C(=O)C(=O)c2cccc(C)c21	2.4	12.2	28.4*	-0.8	2.6	37.9*	-1.8	535nm interf DR=>122
CCOC(=O)c1ccc2c(c1)C(=O)N(C1CCCCC1)C2=O	2.3	-1.5	20.2*	-0.4	1.9	2.9	-7.9
CC(C)C(c1nnnn1Cc1ccccc1)N1CCN(Cc2ccco2)CC1 (stereo not given)	1.0	-2.3	-13.5	-1.4	-1.8	.	.
COc1ccccc1-c1cc2c(c3c1ccn3C)C1CCC2C1 (stereo not given)	-9.5	.	22.3*	-1.0	-5.6	4.0	-2.7
COC(=O)[C@]12C[C@H](CC(=O)NCc3cccs3)C(=O)N(Cc3ccc(Cl)cc3Cl)C1=C[C@H](C(C)C)O[C@@H]2C1CC1	3.8	.	-15.8	.	1.7	.	.
CCCN1CCN(CCCNC(=O)C(CC)n2nc(C)c3sc4ccccc4c3c2=O)CC1 (stereo not given)	-9.8	-0.4	2.4	-0.3	1.0	.	.
COC(=O)C1=C(C)N(Cc2cccc(C(F)(F)F)c2)C(=NCc2ccc3c(c2)OCO3)NC1c1ccc(Cl)cc1 (stereo not given)	4.8	.	-1.1	.	8.4	.	.
Cc1nn(CC(=O)NNC(=S)Nc2ccccc2)c(C)c1[N+](=O)[O-]	5.2	-1.9	19.7*	-0.4	7.3	21.9*	0.1
COc1ccc(C(=O)NC(C)CCc2ccccc2)cc1[N+](=O)[O-] (stereo not given)	-4.0	-3.1	-4.1	-0.2	3.8	.	.
CC(=O)Nc1cccc(NC(C)=C(C#N)C#N)c1	1.2	1.3	2.3	-0.1	1.0	.	.
O=C(C(=O)N1CCN(S(=O)(=O)c2ccccc2)CC1)c1cccc(C(F)(F)F)c1	-4.6	.	-3.9	.	1.8	.	.
